Values after ≈ are worked out from the molar mass of the structure shown. Active and inactive are the calls of the source. The rule behind the calls is not given here.
Key:
Mycobacterium avium [1] = assay: Antimycobacterial activity against isoniazid, rifampicin, ethambutol and ofloxacin-resistant Mycobacterium avium My 330/88 after 21 days; type: functional; details: My 330/88, 504 h
Summary of the method: (§1)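 Micromethod MIC in Šula's semisynthetic medium at 37 °C. Compounds added in DMSO at 1000 down to 0.032 µmol/L. Isoniazid standard in sterile water at 0.5–250 µmol/L. Inocula: H37Rv 10^3, M. avium 10^5, M. kansasii 10^4. Read at 14 and 21 d, plus 7 d for M. kansasii.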

Mycobacterium avium [2] = assay: Antimycobacterial activity against isoniazid, rifampicin, ethambutol and ofloxacin-resistant Mycobacterium avium My 330/88 after 14 days; type: functional; details: My 330/88, 336 h; summary of the method: as §1
[3] = system: Mycobacterium tuberculosis; assay: Antimycobacterial activity against Mycobacterium tuberculosis H37Rv My 331/88 after 21 days; type: functional; details: H37Rv My 331/88, 504 h; summary of the method: as §1
[4] = system: Mycobacterium tuberculosis; assay: Antimycobacterial activity against Mycobacterium tuberculosis H37Rv My 331/88 after 14 days; type: functional; details: H37Rv My 331/88, 336 h; summary of the method: as §1
[5] = system: Trichophyton mentagrophytes; assay: Antifungal activity against Trichophyton mentagrophytes 445 after 120 hrs by broth microdilution method; type: functional; details: Trichophyton mentagrophytes, 445, 120 h
Summary of the method: (§2)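 Filamentous dermatophyte tested by broth microdilution in RPMI 1640 with glutamine, fluconazole as reference. Value expressed as IC50 relative to growth control. Read at 72 and 120 h.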

[6] = system: Trichophyton mentagrophytes; assay: Antifungal activity against Trichophyton mentagrophytes 445 after 72 hrs by broth microdilution method; type: functional; details: Trichophyton mentagrophytes, 445, 72 h; summary of the method: as §2
Lichtheimia corymbifera [7] = assay: Antifungal activity against Absidia corymbifera 272 after 48 hrs by broth microdilution method; type: functional; details: Lichtheimia corymbifera, 272, 48 h
Summary of the method: (§3)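 Broth microdilution in RPMI 1640 with glutamine, fluconazole as reference. For yeasts, MIC is ≥80% growth reduction (IC80) versus control. For filamentous fungi, the value is expressed as IC50. Readings at 24 and 48 h.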

Lichtheimia corymbifera [8] = assay: Antifungal activity against Absidia corymbifera 272 after 24 hrs by broth microdilution method; type: functional; details: Lichtheimia corymbifera, 272, 24 h; summary of the method: as §3
Aspergillus fumigatus [9] = assay: Antifungal activity against Aspergillus fumigatus 231 after 48 hrs by broth microdilution method; type: functional; details: Aspergillus fumigatus, 231, 48 h; summary of the method: as §3
Aspergillus fumigatus [10] = assay: Antifungal activity against Aspergillus fumigatus 231 after 24 hrs by broth microdilution method; type: functional; details: Aspergillus fumigatus, 231, 24 h; summary of the method: as §3
Trichosporon asahii [11] = assay: Antifungal activity against Trichosporon asahii 1188 after 48 hrs by broth microdilution method; type: functional; details: Trichosporon asahii, 1188, 48 h; summary of the method: as §3
Trichosporon asahii [12] = assay: Antifungal activity against Trichosporon asahii 1188 after 24 hrs by broth microdilution method; type: functional; details: Trichosporon asahii, 1188, 24 h; summary of the method: as §3
Pichia kudriavzevii [13] = assay: Antifungal activity against Candida krusei E28 after 48 hrs by broth microdilution method; type: functional; details: E28, 48 h; summary of the method: as §3
Pichia kudriavzevii [14] = assay: Antifungal activity against Candida krusei E28 after 24 hrs by broth microdilution method; type: functional; details: E28, 24 h; summary of the method: as §3
Candida albicans [15] = assay: Antifungal activity against Candida albicans ATCC 44859 after 48 hrs by broth microdilution method; type: functional; details: ATCC 44859, 48 h; summary of the method: as §3
Candida albicans [16] = assay: Antifungal activity against Candida albicans ATCC 44859 after 24 hrs by broth microdilution method; type: functional; details: ATCC 44859, 24 h; summary of the method: as §3
Nakaseomyces glabratus = assay: Antifungal activity against Candida glabrata 20/I at 500 micromol/L after 24 to 48 hrs by broth microdilution method; type: functional, organism-based; summary of the method: as §3
Candida tropicalis = assay: Antifungal activity against Candida tropicalis 156 at 500 micromol/L after 24 to 48 hrs by broth microdilution method; type: functional, organism-based; summary of the method: as §3
Pseudomonas aeruginosa = assay: Antibacterial activity against Pseudomonas aeruginosa CCM 1961 at 500 micromol/L after 24 to 48 hrs by broth microdilution method; type: functional, organism-based
Summary of the method: (§4)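 Broth microdilution in Mueller–Hinton broth, compounds dissolved in DMSO, tested over a dilution series from 500 downward. MIC taken as ≥95% growth reduction (IC95) versus drug-free control. Benzylpenicillin comparator. Readings at 24 and 48 h.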

Klebsiella pneumoniae [17] = assay: Antibacterial activity against ESBL-positive Klebsiella pneumoniae J 14368/08 at 500 micromol/L after 24 to 48 hrs by broth microdilution method; type: functional, organism-based; summary of the method: as §4
Klebsiella pneumoniae [18] = assay: Antibacterial activity against Klebsiella pneumoniae D 11750/08 at 500 micromol/L after 24 to 48 hrs by broth microdilution method; type: functional, organism-based; summary of the method: as §4
Escherichia coli = assay: Antibacterial activity against Escherichia coli CCM 4517 at 500 micromol/L after 24 to 48 hrs by broth microdilution method; type: functional, organism-based; summary of the method: as §4
Enterococcus sp. = assay: Antibacterial activity against Enterococcus sp. J 14365/08 at 500 micromol/L after 24 to 48 hrs by broth microdilution method; type: functional, organism-based; summary of the method: as §4
[19] = system: Staphylococcus epidermidis; assay: Antibacterial activity against Staphylococcus epidermidis H 6966/08 after 48 hrs by broth microdilution method; type: functional; details: H 6966/08, 48 h; summary of the method: as §4
[20] = system: Staphylococcus epidermidis; assay: Antibacterial activity against Staphylococcus epidermidis H 6966/08 after 24 hrs by broth microdilution method; type: functional; details: H 6966/08, 24 h; summary of the method: as §4
Staphylococcus aureus [21] = assay: Antibacterial activity against methicillin-resistant Staphylococcus aureus H 5996/08 after 48 hrs by broth microdilution method; type: functional; details: H 5996/08, 48 h; summary of the method: as §4
Staphylococcus aureus [22] = assay: Antibacterial activity against methicillin-resistant Staphylococcus aureus H 5996/08 after 24 hrs by broth microdilution method; type: functional; details: H 5996/08, 24 h; summary of the method: as §4
Staphylococcus aureus [23] = assay: Antibacterial activity against Staphylococcus aureus CCM 4516/08 after 48 hrs by broth microdilution method; type: functional; details: CCM 4516/08, 48 h; summary of the method: as §4
Staphylococcus aureus [24] = assay: Antibacterial activity against Staphylococcus aureus CCM 4516/08 after 24 hrs by broth microdilution method; type: functional; details: CCM 4516/08, 24 h; summary of the method: as §4
Mycobacterium kansasii [25] = assay: Antimycobacterial activity against Mycobacterium kansasii 6509/96 after 21 days; type: functional; details: 6509/96, 504 h; summary of the method: as §1
Mycobacterium kansasii [26] = assay: Antimycobacterial activity against Mycobacterium kansasii 6509/96 after 14 days; type: functional; details: 6509/96, 336 h; summary of the method: as §1
Mycobacterium kansasii [27] = assay: Antimycobacterial activity against Mycobacterium kansasii 6509/96 after 7 days; type: functional; details: 6509/96, 168 h; summary of the method: as §1
Mycobacterium kansasii [28] = assay: Antimycobacterial activity against Mycobacterium kansasii My 235/80 after 21 days; type: functional; details: My 235/80, 504 h; summary of the method: as §1
Mycobacterium kansasii [29] = assay: Antimycobacterial activity against Mycobacterium kansasii My 235/80 after 14 days; type: functional; details: My 235/80, 336 h; summary of the method: as §1
HepG2 = assay: Cytotoxicity against human HepG2 cells after 24 hrs by CellTiter assay; type: cell-based; details: HepG2, 24 h
Summary of the method: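 HepG2 cells (passage 27–33) in MEM with 10% FBS, L-glutamine and NEAA, seeded at 1×10^4 per well. Treated next day with compounds at 0.1–100 µM (or 0.1–25 µmol/L), triplicates, <1% DMSO, for 24 h at 37 °C, 5% CO2. MTS reagent added for 2 h, absorbance read at 490 nm. IC50 taken against untreated (100%) and 10% DMSO (0%) controls.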

Mycobacterium kansasii [30] = assay: Antimycobacterial activity against Mycobacterium kansasii My 235/80 after 7 days; type: functional; details: My 235/80, 168 h; summary of the method: as §1

SMILES | MIC (Mycobacterium avium [1]) | MIC (Mycobacterium avium [2]) | MIC [3] | MIC [4] | MIC50 [5] | MIC50 [6] | MIC50 (Lichtheimia corymbifera [7]) | MIC50 (Lichtheimia corymbifera [8]) | MIC50 (Aspergillus fumigatus [9]) | MIC50 (Aspergillus fumigatus [10]) | MIC80 (Trichosporon asahii [11]) | MIC80 (Trichosporon asahii [12]) | MIC80 (Pichia kudriavzevii [13]) | MIC80 (Pichia kudriavzevii [14]) | MIC80 (Candida albicans [15]) | MIC80 (Candida albicans [16]) | Activity (Nakaseomyces glabratus) | Activity (Candida tropicalis) | Activity (Pseudomonas aeruginosa) | Activity (Klebsiella pneumoniae [17]) | also measured
CCOP(=O)(OCC)Oc1cc(Cl)ccc1C(=O)Nc1ccc(C(F)(F)F)cc1 | 4 µM (≈ 1.81 µg/mL) | 4 µM (≈ 1.81 µg/mL) | 1 µM (≈ 0.452 µg/mL) | 1 µM (≈ 0.452 µg/mL) | 250 µM (≈ 113 µg/mL) | 250 µM (≈ 113 µg/mL) | > 500 µM | > 500 µM | > 500 µM | > 500 µM | > 500 µM | > 500 µM | > 500 µM | > 500 µM | > 500 µM | > 500 µM | inactive | inactive | inactive | inactive | Activity (Klebsiella pneumoniae [18]): inactive; Activity (Escherichia coli): inactive; Activity (Enterococcus sp.): inactive; MIC95 [19]: 31.2 µM (≈ 14.1 µg/mL); MIC95 [20]: 31.2 µM (≈ 14.1 µg/mL); MIC95 (Staphylococcus aureus [21]): 62.5 µM (≈ 28.2 µg/mL); MIC95 (Staphylococcus aureus [22]): 62.5 µM (≈ 28.2 µg/mL); MIC95 (Staphylococcus aureus [23]): 31.2 µM (≈ 14.1 µg/mL); MIC95 (Staphylococcus aureus [24]): 31.2 µM (≈ 14.1 µg/mL); MIC (Mycobacterium kansasii [25]): 2 µM (≈ 0.904 µg/mL); MIC (Mycobacterium kansasii [26]): 2 µM (≈ 0.904 µg/mL); MIC (Mycobacterium kansasii [27]): 1 µM (≈ 0.452 µg/mL); MIC (Mycobacterium kansasii [28]): 1 µM (≈ 0.452 µg/mL); MIC (Mycobacterium kansasii [29]): 1 µM (≈ 0.452 µg/mL); IC50 (HepG2): 2510 nM; MIC (Mycobacterium kansasii [30]): 0.5 µM (≈ 0.226 µg/mL)
CCOP(=O)(OCC)Oc1ccc(Cl)cc1C(=O)Nc1cccc(Cl)c1 | 16 µM (≈ 6.69 µg/mL) | 16 µM (≈ 6.69 µg/mL) | 4 µM (≈ 1.67 µg/mL) | 4 µM (≈ 1.67 µg/mL) | > 500 µM | > 500 µM | > 500 µM | > 500 µM | > 500 µM | > 500 µM | > 500 µM | > 500 µM | > 500 µM | > 500 µM | > 500 µM | > 500 µM | inactive | inactive | inactive | inactive | Activity (Klebsiella pneumoniae [18]): inactive; Activity (Escherichia coli): inactive; Activity (Enterococcus sp.): inactive; MIC95 [19]: 125 µM (≈ 52.3 µg/mL); MIC95 [20]: 125 µM (≈ 52.3 µg/mL); MIC95 (Staphylococcus aureus [21]): 500 µM (≈ 209 µg/mL); MIC95 (Staphylococcus aureus [22]): 500 µM (≈ 209 µg/mL); MIC95 (Staphylococcus aureus [23]): 500 µM (≈ 209 µg/mL); MIC95 (Staphylococcus aureus [24]): 500 µM (≈ 209 µg/mL); MIC (Mycobacterium kansasii [25]): 16 µM (≈ 6.69 µg/mL); MIC (Mycobacterium kansasii [26]): 16 µM (≈ 6.69 µg/mL); MIC (Mycobacterium kansasii [27]): 8 µM (≈ 3.35 µg/mL); MIC (Mycobacterium kansasii [28]): 8 µM (≈ 3.35 µg/mL); MIC (Mycobacterium kansasii [29]): 8 µM (≈ 3.35 µg/mL); IC50 (HepG2): 2680 nM; MIC (Mycobacterium kansasii [30]): 8 µM (≈ 3.35 µg/mL)
CCOP(=O)(OCC)Oc1cc(Cl)ccc1C(=O)Nc1ccc(Cl)cc1 | 8 µM (≈ 3.35 µg/mL) | 8 µM (≈ 3.35 µg/mL) | 4 µM (≈ 1.67 µg/mL) | 4 µM (≈ 1.67 µg/mL) | 500 µM (≈ 209 µg/mL) | 500 µM (≈ 209 µg/mL) | > 500 µM | > 500 µM | > 500 µM | > 500 µM | > 500 µM | > 500 µM | > 500 µM | > 500 µM | > 500 µM | > 500 µM | inactive | inactive | inactive | inactive | Activity (Klebsiella pneumoniae [18]): inactive; Activity (Escherichia coli): inactive; Activity (Enterococcus sp.): inactive; MIC95 [19]: 500 µM (≈ 209 µg/mL); MIC95 [20]: 250 µM (≈ 105 µg/mL); MIC95 (Staphylococcus aureus [21]): > 500 µM; MIC95 (Staphylococcus aureus [22]): 500 µM (≈ 209 µg/mL); MIC95 (Staphylococcus aureus [23]): 250 µM (≈ 105 µg/mL); MIC95 (Staphylococcus aureus [24]): 125 µM (≈ 52.3 µg/mL); MIC (Mycobacterium kansasii [25]): 8 µM (≈ 3.35 µg/mL); MIC (Mycobacterium kansasii [26]): 8 µM (≈ 3.35 µg/mL); MIC (Mycobacterium kansasii [27]): 4 µM (≈ 1.67 µg/mL); MIC (Mycobacterium kansasii [28]): 8 µM (≈ 3.35 µg/mL); MIC (Mycobacterium kansasii [29]): 4 µM (≈ 1.67 µg/mL); IC50 (HepG2): 5600 nM; MIC (Mycobacterium kansasii [30]): 4 µM (≈ 1.67 µg/mL)

Source: ChEMBL document CHEMBL3102784, “Salicylanilide diethyl phosphates: synthesis, antimicrobial activity and cytotoxicity” (Bioorg Med Chem, 2014)
